Data from publication PMC8851646 (ACS Omega, 2022).
Values after ≈ are worked out from the molar mass of the structure shown. Read-outs that look alike come from different tables or passages of the source.

Tests used:
[1] = tested on: K. pneumoniae NB29017; assay: Qualitative inhibition of mucoid appearance of colonies on solid LB agar; assay type: cell-based, Klebsiella pneumoniae; conditions: 4 fully mucoid, 0 nonmucoid, by eye
Procedure, shortened: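 Test compound dissolved in DMSO (12.8 mg/mL stock) and mixed into melted LB agar at 0–16 μg/mL final, then set in six-well plates. Mucoid wild-type NB29017 streaked for single colonies in each well. Plates incubated 18 h at 37 °C, then 2 h at 4 °C. Mucoid appearance scored by eye from 0 (none) to 4 (normal hypermucoid).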

[2] = tested on: K. pneumoniae wbbM mutant (NB29018) co-cultured with T. pyriformis; assay: Tp/Kp co-culture assay with cell surface-defective wbbM mutant; assay type: cell-based, Klebsiella pneumoniae; conditions: Tp threshold 4625–18,500 Tp/mL
[3] = tested on: K. pneumoniae NB29017; assay: Electron microscopy of cell surface material; assay type: cell-based, Klebsiella pneumoniae; conditions: grown in SM medium with 32 μg/mL compound
Procedure, shortened: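 K. pneumoniae NB29017 grown overnight with shaking at 37 °C in 10 mL SM medium, with or without test compound at 32 μg/mL. Diluted 1:50 into the same medium and grown to OD600 of about 2. Cells pelleted at 3000g and washed in Na-cacodylate pH 7.2. Fixed 2 h at 4 °C (2.5% glutaraldehyde, 1% tannic acid, 0.1 M Na-cacodylate, pH 7.2). Pelleted, taken up in cacodylate buffer and examined by electron microscopy.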

[4] = tested on: K. pneumoniae NB29017 co-cultured with T. pyriformis; assay: T. pyriformis/K. pneumoniae; assay type: cell-based, Klebsiella pneumoniae
[5] = tested on: P. aeruginosa; conditions: against P. aeruginosa; cited from earlier work
[6] = Red blood cell hemolysis; assay type: cell-based, sheep; conditions: sheep, erythrocytes from defibrinated sheep blood, pH 7.5
[7] = tested on: erythrocytes from defibrinated sheep blood; assay: Red blood cell hemolysis; assay type: cell-based; conditions: Table 1; concentration causing 50% hemolysis
[8] = Cytotoxicity in K562 cells; assay type: cell-based; conditions: human
[9] = tested on: Staphylococcus aureus; assay: Antibacterial MIC, Gram-positive control; assay type: cell-based; conditions: read-out: MIC Sa
[10] = molecular target: T1, P. aeruginosa LpxC (Pseudomonas aeruginosa, UniProt P47205); assay: Inhibition of purified LpxC enzyme; assay type: biochemical
T1 sequence (P47205 1-303): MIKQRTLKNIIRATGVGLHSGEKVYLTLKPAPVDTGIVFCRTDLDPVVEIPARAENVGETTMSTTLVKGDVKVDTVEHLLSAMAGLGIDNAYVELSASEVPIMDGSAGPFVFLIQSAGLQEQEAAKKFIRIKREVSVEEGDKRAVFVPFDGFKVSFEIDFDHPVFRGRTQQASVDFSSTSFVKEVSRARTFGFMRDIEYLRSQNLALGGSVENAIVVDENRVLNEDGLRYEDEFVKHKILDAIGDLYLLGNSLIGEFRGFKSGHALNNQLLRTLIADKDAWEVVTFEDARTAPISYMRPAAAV

[11] = tested on: K. pneumoniae NB29017; assay: Kp-only counterscreen for direct antibacterial activity; assay type: cell-based; conditions: Klebsiella pneumoniae, NB29017, read-out: IC50 for Kp only, hit from the HTS
[12] = tested on: K. pneumoniae (Kp); assay: Antibacterial MIC, broth; assay type: cell-based; conditions: Klebsiella pneumoniae, read-out: MIC, broth-based
[13] = tested on: K. pneumoniae NB29017; assay: Agar MIC; assay type: cell-based; conditions: Klebsiella pneumoniae, NB29017, read-out: agar MIC
[14] = read-out: Tp/Kp IC50, Table 2; expressed as μg/mL for comparison to agar values
[15] = read-out: IC50 Tp/Kp, Table 1; freshly dissolved powder, top concentration 20 μM

| SMILES | qualitative score on solid medium ([1]; 2 μg/mL compound in agar) | qualitative score on solid medium ([1]; 4 μg/mL compound in agar) | qualitative score on solid medium ([1]; 8 μg/mL compound in agar) | qualitative score on solid medium ([1]; 16 μg/mL compound in agar) | IC50 [4, 14] | IC50 [8] | IC50 [4, 15] | MIC [9] | further results |
| --- | --- | --- | --- | --- | --- | --- | --- | --- | --- |
| C=CCSc1nnc(C)c(O)n1 [D1, C=CCSc1nnc(C)c(O)n1, reference compound] | 4 | 3 | slight | 1 | 0.54 µg/mL |  |  |  | activity in the Tp/Kp wbbM assay [2]: largely retained; surface polysaccharide material by electron microscopy [3]: largely devoid of this; IC50 ([4]; read-out: Tp/Kp IC50, D1 control on the same plate, Tp set at 25000): 2.32 µM; IC50 ([4]; read-out: Tp/Kp IC50, D1 control on the same plate; Tp set at 25000): 2.73 µM; IC50 ([4]; read-out: median IC50 for D1 across 28 hit confirmation runs, standard deviation of 0.3): 2 µM; efficacy in an animal model of infection [5]: efficacy |
| COc1ccc2nc(NC(=O)c3cc(=O)c4ccccc4o3)sc2c1 [compound 63, COc4ccc3N=C(NC(=O)C2=CC(=O)c1ccccc1O2)Sc3c4] | 0 | 0 | 0 | 0 | 0.04 µg/mL | 34.4 µM | 0.11 µM | > 128 mg/L | qualitative score on solid medium ([1]; 1 μg/mL compound in agar): 1; hemolysis at 1 h [6]: 8.3%; RBC hemolysis (HC50) [7]: 64 µM |
| CC(C)(N)C(NC(=O)c1ccc(OCC#CC2CC2)cc1)C(=O)NO (stereo not drawn) [compound 180, CC(C)(N)C(NC(=O)c1ccc(cc1)OCC#CC2CC2)C(=O)NO] |  |  |  |  |  | 69.4 µM | 1.14 µM | > 128 mg/L | IC50 [10]: 0.04 µM |
| O=CN(O)CCCP(=O)(O)O [fosmidomycin] |  |  |  |  |  |  |  |  | IC50 [11]: > 20 µM; MIC [12]: > 128 mg/L; MIC [13]: 0.5 mg/L (≈ 2.73 µM); IC50 ([4]; read-out: IC50 for Tp/Kp, hit from the HTS): < 0.0781 µM |
